Results as given in ChEMBL document CHEMBL5647699, “Discovery of a chemical probe for PRDM9” (Nat Commun, 2019).
Calls of active or inactive are those of the source. The rule behind the calls is not given here.

Legend:
HEK-293T [1] = assay: Cytotoxicity against HEK293T cells at 10 uM measured after 4 days by IncuCyte zoom live-cell imaging analysis; type: toxicity, cell-based; conditions: human, 96 h, time 4 day
[2] = target: Histone-lysine N-methyltransferase PRDM9 (Homo sapiens) (UniProt Q9NQV7); assay: Binding affinity to PRDM9 (unknown origin) (195 to 415 residues) at 20 uM measured at 60 to 120 secs in presence of SAH by surface plasmon resonance assay; conditions: time 60-120 sec
Sequence of Histone-lysine N-methyltransferase PRDM9 (Homo sapiens) (Q9NQV7 whole entry, the tested form may be a part): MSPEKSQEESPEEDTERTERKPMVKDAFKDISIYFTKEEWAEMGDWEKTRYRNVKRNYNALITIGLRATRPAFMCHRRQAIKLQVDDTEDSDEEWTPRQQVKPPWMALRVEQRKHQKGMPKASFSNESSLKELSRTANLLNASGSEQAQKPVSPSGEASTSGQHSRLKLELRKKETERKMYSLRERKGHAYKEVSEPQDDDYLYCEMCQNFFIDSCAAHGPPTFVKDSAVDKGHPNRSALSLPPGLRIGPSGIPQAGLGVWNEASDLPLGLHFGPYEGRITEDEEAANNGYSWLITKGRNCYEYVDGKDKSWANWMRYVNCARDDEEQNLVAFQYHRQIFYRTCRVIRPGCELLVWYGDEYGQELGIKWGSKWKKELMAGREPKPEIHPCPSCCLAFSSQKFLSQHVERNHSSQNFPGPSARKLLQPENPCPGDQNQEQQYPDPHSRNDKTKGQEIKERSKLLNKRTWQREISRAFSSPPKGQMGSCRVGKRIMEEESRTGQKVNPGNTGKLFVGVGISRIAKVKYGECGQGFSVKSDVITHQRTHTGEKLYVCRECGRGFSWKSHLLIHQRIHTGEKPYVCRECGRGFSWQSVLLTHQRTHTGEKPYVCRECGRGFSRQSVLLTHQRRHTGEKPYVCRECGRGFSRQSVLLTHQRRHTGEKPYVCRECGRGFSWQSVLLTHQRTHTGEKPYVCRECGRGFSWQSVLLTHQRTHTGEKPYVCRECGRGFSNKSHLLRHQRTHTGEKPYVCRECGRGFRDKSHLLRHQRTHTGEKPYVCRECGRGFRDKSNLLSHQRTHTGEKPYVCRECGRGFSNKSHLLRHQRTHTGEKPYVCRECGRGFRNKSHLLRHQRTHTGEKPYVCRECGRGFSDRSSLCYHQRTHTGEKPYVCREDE

Spermatocyte [3] = assay: Induction of meiotic defect in wild type mouse spermatocyte assessed as non homologous synapsis by SYCP1/SYCP3 staining based immunofluorescence assay; type: functional, cell-based
HCC1806 = assay: Cytotoxicity against human HCC1806 cells at upto 30 uM measured for 3 to 6 days by celltiter glo assay; type: functional, cell-based; conditions: time 3-6 day
HEK-293T [4] = assay: Cytotoxicity against HEK293T cells at 3 uM measured after 4 days by IncuCyte zoom live-cell imaging analysis; type: toxicity, cell-based; conditions: human, 96 h, time 4 day
CAL-85-1 = assay: Cytotoxicity against human CAL-85-1 cells at upto 30 uM measured for 3 to 6 days by celltiter glo assay; type: functional, cell-based; conditions: time 3-6 day
[5] = target: Mu-type opioid receptor (Homo sapiens) (UniProt P35372); assay: Agonist activity at MOR receptor (unknown origin) by Glo Sensor assay; type: functional
Sequence of Mu-type opioid receptor (Homo sapiens) (P35372 whole entry): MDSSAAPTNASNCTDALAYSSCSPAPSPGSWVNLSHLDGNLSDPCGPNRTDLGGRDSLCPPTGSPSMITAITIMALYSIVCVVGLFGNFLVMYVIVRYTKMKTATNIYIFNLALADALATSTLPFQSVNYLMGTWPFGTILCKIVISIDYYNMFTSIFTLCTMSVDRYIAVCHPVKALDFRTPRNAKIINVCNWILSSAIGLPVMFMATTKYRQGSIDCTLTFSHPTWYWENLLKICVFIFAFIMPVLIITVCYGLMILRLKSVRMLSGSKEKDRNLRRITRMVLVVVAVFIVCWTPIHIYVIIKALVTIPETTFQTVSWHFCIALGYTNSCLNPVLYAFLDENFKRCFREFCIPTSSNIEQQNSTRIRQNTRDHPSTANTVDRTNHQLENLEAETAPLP

Spermatocyte [6] = assay: Induction of meiotic defect in wild type mouse spermatocyte assessed as effect on paring of chromosomal homolog by SYCP1/SYCP3 staining based immunofluorescence assay; type: functional, cell-based
MDA-MB-436 = assay: Cytotoxicity against human MDA-MB-436 cells at upto 30 uM measured for 3 to 6 days by celltiter glo assay; type: functional, cell-based; conditions: time 3-6 day
HEK-293T [7] = assay: Cytotoxicity against HEK293T cells at 3 uM measured after 24 hrs by IncuCyte zoom live-cell imaging analysis; type: toxicity, cell-based; conditions: human
In short: (§1)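 HEK293T cells seeded, treated next day with compound for 1 day; cell number counted by live-cell imaging after Vybrant DyeCycle Green staining; mean ± sd, n = 3.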

[8] = target: Histone-lysine N-methyltransferase PRDM9 (Homo sapiens) (UniProt Q9NQV7); assay: Binding affinity to PRDM9 (unknown origin) assessed as thermal stability by measuring change in melting temperature at 250 uM by SYPRO orange dye based differential scanning fluorimetry
In short: (§2)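 DSF with 250 μM compound; proteins at 0.02 mg mL⁻¹ final in 0.1 M HEPES pH 7.5, 150 mM NaCl with 2 mM SAM; ΔTm (Tm ligand − Tm apo) above 2 °C taken as binding.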

[9] = target: Histone-lysine N-methyltransferase PRDM9 (Homo sapiens) (UniProt Q9NQV7); assay: Inhibition of FLAG tagged PRDM9 transfected in human MCF7 cells cotransfected with H3-GFP assessed as inhibition of trimethylation H3K4 at upto 10 uM measured after 20 hrs by Western blot analysis; type: cell-based
[10] = target: Muscarinic acetylcholine receptor M2 (Homo sapiens) (UniProt P08172); assay: Agonist activity at muscarinic M2 receptor (unknown origin) by Glo Sensor assay; type: functional
Sequence of Muscarinic acetylcholine receptor M2 (Homo sapiens) (P08172 whole entry): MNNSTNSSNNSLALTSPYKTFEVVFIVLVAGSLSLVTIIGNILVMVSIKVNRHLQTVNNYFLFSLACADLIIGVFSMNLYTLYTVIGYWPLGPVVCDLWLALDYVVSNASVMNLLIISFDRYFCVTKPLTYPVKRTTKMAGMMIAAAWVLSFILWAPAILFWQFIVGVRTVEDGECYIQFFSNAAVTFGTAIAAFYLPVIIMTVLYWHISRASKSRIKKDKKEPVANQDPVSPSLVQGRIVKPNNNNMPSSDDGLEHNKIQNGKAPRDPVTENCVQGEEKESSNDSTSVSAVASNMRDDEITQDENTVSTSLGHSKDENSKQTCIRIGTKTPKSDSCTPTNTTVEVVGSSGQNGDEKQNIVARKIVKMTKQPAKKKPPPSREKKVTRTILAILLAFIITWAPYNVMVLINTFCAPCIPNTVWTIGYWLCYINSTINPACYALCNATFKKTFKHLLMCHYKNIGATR

MCF7 = assay: Cytotoxicity against human MCF7 cells assessed as reduction in cell viability at 10 uM measured on day 5 by IncuCyte zoom live-cell imaging analysis; type: functional, cell-based; conditions: time 5.0 day
In short: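 MCF7 cells seeded, treated next day with 10 μM compound in a 5-day proliferation assay; cell number counted by live-cell imaging after Vybrant DyeCycle Green staining.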

[11] = target: Histone-lysine N-methyltransferase PRDM9 (Homo sapiens) (UniProt Q9NQV7); assay: Inhibition of PRDM9 (unknown origin) at 1 to 10 uM; conditions: dose 1-10 µM
HCC1143 = assay: Cytotoxicity against human HCC1143 cells at upto 30 uM measured for 3 to 6 days by celltiter glo assay; type: functional, cell-based; conditions: time 3-6 day
SK-MM-2 = assay: Cytotoxicity against human SK-MM-2 cells at upto 30 uM measured for 3 to 6 days by celltiter glo assay; type: functional, cell-based; conditions: time 3-6 day
[12] = target: Histone-lysine N-methyltransferase PRDM7 (Homo sapiens) (UniProt Q9NQW5); assay: Binding affinity to PRDM7 (unknown origin) assessed as thermal stability by measuring change in melting temperature at 250 uM by SYPRO orange dye based differential scanning fluorimetry; in short: as §2
Sequence of Histone-lysine N-methyltransferase PRDM7 (Homo sapiens) (Q9NQW5 whole entry): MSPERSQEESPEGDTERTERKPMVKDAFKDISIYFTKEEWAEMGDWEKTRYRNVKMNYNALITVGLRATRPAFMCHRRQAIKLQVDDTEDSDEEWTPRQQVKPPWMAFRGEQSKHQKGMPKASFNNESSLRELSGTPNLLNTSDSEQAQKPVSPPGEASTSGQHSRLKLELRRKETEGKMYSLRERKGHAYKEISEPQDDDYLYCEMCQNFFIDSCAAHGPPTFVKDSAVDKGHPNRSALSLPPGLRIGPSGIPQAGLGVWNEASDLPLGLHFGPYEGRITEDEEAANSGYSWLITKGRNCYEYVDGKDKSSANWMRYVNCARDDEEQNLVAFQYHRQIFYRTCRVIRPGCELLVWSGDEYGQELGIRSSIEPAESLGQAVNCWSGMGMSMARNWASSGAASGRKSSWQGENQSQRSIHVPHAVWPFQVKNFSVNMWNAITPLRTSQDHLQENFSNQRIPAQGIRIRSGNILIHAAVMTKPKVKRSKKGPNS

[13] = target: Histone-lysine N-methyltransferase PRDM9 (Homo sapiens) (UniProt Q9NQV7); assay: Inhibition of PRDM9 (unknown origin) in presence of SAH
RPMI-8226 = assay: Cytotoxicity against human RPMI-8226 cells at upto 30 uM measured for 3 to 6 days by celltiter glo assay; type: functional, cell-based; conditions: time 3-6 day
[14] = target: Histamine H3 receptor (Homo sapiens) (UniProt Q9Y5N1); assay: Agonist activity at Histamine H3 (unknown origin) by Glo Sensor assay; type: functional
Sequence of Histamine H3 receptor (Homo sapiens) (Q9Y5N1 whole entry): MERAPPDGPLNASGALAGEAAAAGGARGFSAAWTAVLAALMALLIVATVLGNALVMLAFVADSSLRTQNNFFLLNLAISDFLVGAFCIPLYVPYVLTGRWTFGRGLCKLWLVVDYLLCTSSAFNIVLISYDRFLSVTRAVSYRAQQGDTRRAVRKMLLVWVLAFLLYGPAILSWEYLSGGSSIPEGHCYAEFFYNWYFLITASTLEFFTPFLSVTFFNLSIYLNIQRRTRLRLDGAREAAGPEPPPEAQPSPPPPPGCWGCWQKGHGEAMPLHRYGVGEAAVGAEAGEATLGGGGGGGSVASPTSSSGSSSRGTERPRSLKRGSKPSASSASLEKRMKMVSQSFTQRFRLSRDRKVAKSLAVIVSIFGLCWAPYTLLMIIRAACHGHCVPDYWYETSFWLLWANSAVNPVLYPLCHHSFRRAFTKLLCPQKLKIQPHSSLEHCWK

[15] = target: Histone-lysine N-methyltransferase PRDM9 (Homo sapiens) (UniProt Q9NQV7); assay: Inhibition of FLAG tagged PRDM9 transfected in HEK293T cells assessed as reduction in trimethylation of endogenous H3K4 measured after 20 hrs by Western blot analysis; type: cell-based; conditions: dose <= 10.0 µM
[16] = target: Histone-lysine N-methyltransferase PRDM9 (Homo sapiens) (UniProt Q9NQV7); assay: Inhibition of FLAG tagged PRDM9 transfected in HEK293T cells assessed as reduction in trimethylation of ectopic H3K4 measured after 20 hrs by Western blot analysis; type: cell-based; conditions: dose <= 10.0 µM
[17] = target: Muscarinic acetylcholine receptor M2 (Homo sapiens) (UniProt P08172); assay: Antagonist activity against muscarinic M2 receptor (unknown origin) by Glo Sensor assay; type: functional
[18] = tested on: Histone-lysine N-methyltransferase PRDM9 (Homo sapiens), Q9NQV7 [UNDEFINED MUTATION]; assay: Inhibition of PRDM9 mutant (unknown origin) expressed in […] cells assessed as reduction in H3k4me3 expression at TSS region of endogenous chromatin at 2.5 to 10 uM measured after 48 hrs by ChIP qPCR analysis; type: cell-based; conditions: HEK293T, dose 2.5-10 µM
Sequence of Histone-lysine N-methyltransferase PRDM9 (Homo sapiens), Q9NQV7 [UNDEFINED MUTATION] (Q9NQV7 whole entry, looked up, change not shown): as the sequence (Q9NQV7 whole entry, the tested form may be a part) above
In short: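 HEK293T cells transfected with empty vector, wild-type or catalytically dead PRDM9 and treated with 0.1% DMSO or compound for 48 h; formaldehyde fixed, sonicated chromatin (50 μg) immunoprecipitated with anti-H3K4me3 or anti-H3; qPCR at PRDM9-bound and control loci; mean ± s.d. of technical replicates, representative of two experiments.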

[19] = target: Alpha-2B adrenergic receptor (Homo sapiens) (UniProt P18089); assay: Antagonist activity against adrenergic alpha 2b receptor (unknown origin) by Glo Sensor assay; type: functional
Sequence of Alpha-2B adrenergic receptor (Homo sapiens) (P18089 whole entry): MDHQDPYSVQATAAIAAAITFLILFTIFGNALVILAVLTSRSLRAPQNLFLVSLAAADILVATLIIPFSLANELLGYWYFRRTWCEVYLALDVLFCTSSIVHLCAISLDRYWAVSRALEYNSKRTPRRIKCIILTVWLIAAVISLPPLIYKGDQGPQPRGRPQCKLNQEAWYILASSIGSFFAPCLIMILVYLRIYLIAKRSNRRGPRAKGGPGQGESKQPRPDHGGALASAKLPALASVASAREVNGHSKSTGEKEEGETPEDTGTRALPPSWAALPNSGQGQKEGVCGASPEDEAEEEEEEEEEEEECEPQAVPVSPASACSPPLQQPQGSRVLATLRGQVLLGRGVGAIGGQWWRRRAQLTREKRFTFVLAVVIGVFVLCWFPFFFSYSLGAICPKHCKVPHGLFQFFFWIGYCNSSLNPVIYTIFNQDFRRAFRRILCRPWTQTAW

[20] = target: Alpha-2B adrenergic receptor (Homo sapiens) (UniProt P18089); assay: Agonist activity at adrenergic alpha 2b receptor (unknown origin) by Glo Sensor assay; type: functional
[21] = target: Mu-type opioid receptor (Homo sapiens) (UniProt P35372); assay: Antagonist activity against MOR receptor (unknown origin) by Glo Sensor assay; type: functional
HEK-293T [22] = assay: Cytotoxicity against HEK293T cells at 10 uM measured after 24 hrs by IncuCyte zoom live-cell imaging analysis; type: toxicity, cell-based; conditions: human; in short: as §1

SMILES: COc1cc(OC)cc(-c2noc(N3CCN(C)C4(CCN(c5ccnc(C)c5)CC4)C3)n2)c1
- Activity (HEK-293T [1]): Toxic
- Activity [2]: inactive
- Activity (Spermatocyte [3]): Active
- Activity (HCC1806): inactive
- Activity (HEK-293T [4]): Non-Toxic
- Activity (CAL-85-1): inactive
- Activity [5]: inactive
- Activity (Spermatocyte [6]): Active
- Activity (MDA-MB-436): inactive
- Activity (HEK-293T [7]): Non-Toxic
- ΔTm [8]: > 2 °C
- inhibition [9]: Active
- Activity [10]: inactive
- Activity (MCF7): inactive
- inhibition [11]: Active
- Activity (HCC1143): inactive
- Activity (SK-MM-2): inactive
- ΔTm [12]: > 2 °C
- inhibition [13]: inactive
- Activity (RPMI-8226): inactive
- Activity [14]: inactive
- inhibition [15]: Dose-Dependent Effect
- inhibition [16]: Dose-Dependent Effect
- Activity [17]: inactive
- inhibition [18]: inactive
- Activity [19]: inactive
- Activity [20]: inactive
- Activity [21]: inactive
- Activity (HEK-293T [22]): Toxic
